Test results published in ChEMBL document CHEMBL1268917, “Synthesis and biological evaluation of radio-iodinated benzimidazoles as SPECT imaging agents for NR2B subtype of NMDA receptor” (Bioorg Med Chem, 2010).

Key:
Type in all cases: ADME, organism-based
[1] = test system: Liver; test: Biodistribution in ddY mouse liver assessed per gram of tissue at 14.8 kBq, iv after 60 mins; conditions: in vivo, 1 h
Procedure, shortened: (§1)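 Radioiodinated tracer (14.8 kBq) injected via tail vein into male ddY mice (6 weeks, 30–35 g). Organs removed at set times after injection, weighed and gamma-counted; uptake expressed as % injected dose per gram tissue, mean ± SD, n = 5–6.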

[2] = test system: Heart; test: Biodistribution in ddY mouse heart assessed per gram of tissue at 14.8 kBq, iv after 180 mins; conditions: in vivo, 3 h
Procedure, shortened: (§2)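 Killed at set times after injection; organs and blood removed, weighed, gamma counted. Data as % injected dose per gram tissue, mean SD, n = 5–6.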

[3] = test system: Spleen; test: Biodistribution in ddY mouse spleen assessed per gram of tissue at 14.8 kBq, iv after 5 mins; conditions: in vivo; procedure, shortened: as §1
[4] = test system: Spleen; test: Biodistribution in ddY mouse spleen assessed per gram of tissue at 14.8 kBq, iv after 60 mins; conditions: in vivo, 1 h; procedure, shortened: as §1
[5] = test system: Pancreas; test: Biodistribution in ddY mouse pancreas assessed per gram of tissue at 14.8 kBq, iv after 360 mins; conditions: in vivo, 6 h; procedure, shortened: as §1
[6] = test system: Kidney; test: Biodistribution in ddY mouse kidney assessed per gram of tissue at 14.8 kBq, iv after 360 mins; conditions: in vivo, 6 h; procedure, shortened: as §2
[7] = test system: Brain; test: Biodistribution in ddY mouse brain assessed per gram of tissue at 14.8 kBq, iv after 180 mins; conditions: in vivo, 3 h; procedure, shortened: as §2
[8] = test system: Heart; test: Biodistribution in ddY mouse heart assessed per gram of tissue at 14.8 kBq, iv after 0.5 mins; conditions: in vivo; procedure, shortened: as §2
[9] = test system: Spleen; test: Biodistribution in ddY mouse spleen assessed per gram of tissue at 14.8 kBq, iv after 0.5 mins; conditions: in vivo; procedure, shortened: as §1
[10] = test system: Heart; test: Biodistribution in ddY mouse heart assessed per gram of tissue at 14.8 kBq, iv after 360 mins; conditions: in vivo, 6 h; procedure, shortened: as §2
[11] = test system: Kidney; test: Biodistribution in ddY mouse kidney assessed per gram of tissue at 14.8 kBq, iv after 60 mins; conditions: in vivo, 1 h; procedure, shortened: as §2
[12] = test system: Stomach; test: Biodistribution in ddY mouse stomach assessed per gram of tissue at 14.8 kBq, iv after 0.5 mins; conditions: in vivo; procedure, shortened: as §1
[13] = test system: Liver; test: Biodistribution in ddY mouse liver assessed per gram of tissue at 14.8 kBq, iv after 180 mins; conditions: in vivo, 3 h; procedure, shortened: as §2
[14] = test system: Intestine; test: Biodistribution in ddY mouse intestine assessed per gram of tissue at 14.8 kBq, iv after 180 mins; conditions: in vivo, 3 h; procedure, shortened: as §2
[15] = test system: Spleen; test: Biodistribution in ddY mouse spleen assessed per gram of tissue at 14.8 kBq, iv after 30 mins; conditions: in vivo, 0.5 h; procedure, shortened: as §1
[16] = test system: Lung; test: Biodistribution in ddY mouse lung assessed per gram of tissue at 14.8 kBq, iv after 60 mins; conditions: in vivo, 1 h; procedure, shortened: as §1
[17] = test system: Kidney; test: Biodistribution in ddY mouse kidney assessed per gram of tissue at 14.8 kBq, iv after 30 mins; conditions: in vivo, 0.5 h; procedure, shortened: as §2
[18] = test system: Lung; test: Biodistribution in ddY mouse lung assessed per gram of tissue at 14.8 kBq, iv after 5 mins; conditions: in vivo; procedure, shortened: as §1
[19] = test system: Intestine; test: Biodistribution in ddY mouse intestine assessed per gram of tissue at 14.8 kBq, iv after 360 mins; conditions: in vivo, 6 h; procedure, shortened: as §2
[20] = test system: Pancreas; test: Biodistribution in ddY mouse pancreas assessed per gram of tissue at 14.8 kBq, iv after 0.5 mins; conditions: in vivo; procedure, shortened: as §1
[21] = test system: Liver; test: Biodistribution in ddY mouse liver assessed per gram of tissue at 14.8 kBq, iv after 360 mins; conditions: in vivo, 6 h; procedure, shortened: as §2
[22] = test system: Brain; test: Biodistribution in ddY mouse brain assessed per gram of tissue at 14.8 kBq, iv after 60 mins; conditions: in vivo, 1 h; procedure, shortened: as §2
[23] = test system: Blood; test: Biodistribution in ddY mouse blood assessed per gram of tissue at 14.8 kBq, iv after 180 mins; conditions: in vivo, 3 h; procedure, shortened: as §2
[24] = test system: Lung; test: Biodistribution in ddY mouse lung assessed per gram of tissue at 14.8 kBq, iv after 180 mins; conditions: in vivo, 3 h; procedure, shortened: as §1
[25] = test system: Kidney; test: Biodistribution in ddY mouse kidney assessed per gram of tissue at 14.8 kBq, iv after 5 mins; conditions: in vivo; procedure, shortened: as §2
[26] = test system: Liver; test: Biodistribution in ddY mouse liver assessed per gram of tissue at 14.8 kBq, iv after 30 mins; conditions: in vivo, 0.5 h; procedure, shortened: as §2
[27] = test system: Blood; test: Biodistribution in ddY mouse blood assessed per gram of tissue at 14.8 kBq, iv after 360 mins; conditions: in vivo, 6 h; procedure, shortened: as §2
[28] = test system: Stomach; test: Biodistribution in ddY mouse stomach assessed per gram of tissue at 14.8 kBq, iv after 180 mins; conditions: in vivo, 3 h; procedure, shortened: as §1
[29] = test system: Kidney; test: Biodistribution in ddY mouse kidney assessed per gram of tissue at 14.8 kBq, iv after 0.5 mins; conditions: in vivo; procedure, shortened: as §2
[30] = test system: Stomach; test: Biodistribution in ddY mouse stomach assessed per gram of tissue at 14.8 kBq, iv after 30 mins; conditions: in vivo, 0.5 h; procedure, shortened: as §1

- Drug uptake [1]: 13.74 % ID/g
- Drug uptake [2]: 6.93 % ID/g
- Drug uptake [3]: 3.19 % ID/g
- Drug uptake [4]: 2.78 % ID/g
- Drug uptake [5]: 3.72 % ID/g
- Drug uptake [6]: 10.51 % ID/g
- Drug uptake [7]: 0.67 % ID/g
- Drug uptake [8]: 9.07 % ID/g
- Drug uptake [9]: 0.9 % ID/g
- Drug uptake [10]: 3.62 % ID/g
- Drug uptake [11]: 8.52 % ID/g
- Drug uptake [12]: 0.42 % ID/g
- Drug uptake [13]: 17.81 % ID/g
- Drug uptake [14]: 7.82 % ID/g
- Drug uptake [15]: 2.91 % ID/g
- Drug uptake [16]: 1.7 % ID/g
- Drug uptake [17]: 8.79 % ID/g
- Drug uptake [18]: 3.52 % ID/g
- Drug uptake [19]: 6.49 % ID/g
- Drug uptake [20]: 0.92 % ID/g
- Drug uptake [21]: 10.93 % ID/g
- Drug uptake [22]: 0.52 % ID/g
- Drug uptake [23]: 0.55 % ID/g
- Drug uptake [24]: 1.61 % ID/g
- Drug uptake [25]: 10.99 % ID/g
- Drug uptake [26]: 16.67 % ID/g
- Drug uptake [27]: 0.36 % ID/g
- Drug uptake [28]: 4.04 % ID/g
- Drug uptake [29]: 3.26 % ID/g
- Drug uptake [30]: 2.24 % ID/g
Compound: CS(=O)(=O)Nc1ccc2nc(CN3CCC(Cc4ccc([125I])cc4)CC3)[nH]c2c1
